aDG glyco act: alpha-DG glycosylation activation. AID 624168. Pro5-aDG cells, alpha-DG glycosylation AlphaScreen (IIH6); 0% Pro5, 100% B10-LARGE cell signal. 360,000 tested, 0.22% active. activation, % at 10 µM;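 active = activation of at least 8% versus controls, or a plate z-score of at least 8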;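 also: Pro5 are CHO cells carrying HIG-tagged alpha-DG that lacks glycosylation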
TPT1 inh: C. albicans TPT1 enzyme inhibition; recombinant caTPT1, FP RNA substrate dephosphorylation; inhibition, % at 5 µM; 300,000 tested, 0.81% active;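 active = inhibition above the mean of all tested compounds plus 3 SD, set per screening campaign, cut at about 24% in these data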
Rpn11 inh: blocks the human proteasome subunit Rpn11. O00487. human 26S proteasome, Ub4-pepOG fluorescence polarization; 20S core pre-blocked with epoxomicin. inhibition, % at 20 µM. 360,000 tested, 0.59% active. AID 588493;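 active = inhibition at 20 µM, scaled to each plate's controls, above about 33%, limit read from the data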
Target sequence (O00487 whole entry, looked up): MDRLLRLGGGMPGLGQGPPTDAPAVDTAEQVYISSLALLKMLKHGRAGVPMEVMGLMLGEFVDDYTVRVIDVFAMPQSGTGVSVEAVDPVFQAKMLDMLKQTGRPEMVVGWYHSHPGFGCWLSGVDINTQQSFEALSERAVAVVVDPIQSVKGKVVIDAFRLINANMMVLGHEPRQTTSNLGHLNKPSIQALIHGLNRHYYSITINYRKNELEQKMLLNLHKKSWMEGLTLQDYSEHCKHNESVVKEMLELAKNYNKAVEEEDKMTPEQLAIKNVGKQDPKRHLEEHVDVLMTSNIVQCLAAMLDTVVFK
Xi reactivation: activators of X-chromosome reactivation in mouse fibroblasts; activation, % at 7.58 µM; AID 743238; 360,000 tested, 0.055% active; XiGFP mouse fibroblasts, % GFP-positive cells imaging, 3 d; cells co-treated with 5-aza-dC sensitizer; scaled so ellipticine positive control = 100%;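 active = mean normalized replicate activation at least 10% and every replicate at or above 10%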
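Schedule: 3 d treatment, 15 min room-temperature fixation; system: 68-5-11 XiGFP fibroblast line; buffer or medium: DMEM plus 5-aza-dC sensitizer; control set: ellipticine 6 µM positive control; compound: one concentration, pinned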
CSN inh: blocks human CSN-mediated cullin deneddylation. Q92905. Purified CSN, SCF-Nedd8-OG deneddylation, fluorescence polarization. inhibition, % at 12.5 µM. 360,000 tested, 0.38% active;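 active = pattern-corrected inhibition above about 35%, with an unprinted fluorescence ratio check between 0.5 and 1.5, limit read from the data, passing the limit was not always enough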
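Test system: purified human Csn5 enzyme expressed in HEK293T cells. Amount: 0.24 nM enzyme. Reagent: SCFSkp2-Nedd8OG substrate at 10 nM final. Schedule: 90 min incubation of compound, enzyme and substrate at room temperature. Detection: fluorescence polarization. Read-out: % inhibition of substrate cleavage by Csn5.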
HNF4A DNA FP: change in binding of human HNF4 alpha to DNA; P41235; HNF4a-FITC DNA binding, fluorescence polarization, 1 h; activity change, % at 10 µM; 360,000 tested, 0.3% active; AID 1224865; in the data active = activity change above about 30%, passing the limit was not always enough
TPT1 inh confirm: TPT1 (C. albicans) inhibition, confirmation. shares compounds with TPT1 inh. recombinant caTPT1, fluorescence polarization, RNase T1 coupled. inhibition, % at 5 µM. 2,400 tested, 74% active. AID 2149;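 active = inhibition above the primary screen limit, the mean inhibition of all tested compounds plus 3 SD, cut at about 25% in these data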
RNase T1 counter: RNase T1 inhibition in TPT1 counter-screen | inhibition, % at 5 µM | RNase T1 cleavage, fluorescence polarization, 1536-well | 2,400 tested, 83% active | shares compounds with TPT1 inh;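 active = inhibition above the solvent-only control well mean plus 3 SD, limit set per screening run, cut at about 23% in these data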;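 also: inhibitors block cleavage so intact labeled substrate keeps polarization high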
Target sequence (P00651 whole entry, looked up): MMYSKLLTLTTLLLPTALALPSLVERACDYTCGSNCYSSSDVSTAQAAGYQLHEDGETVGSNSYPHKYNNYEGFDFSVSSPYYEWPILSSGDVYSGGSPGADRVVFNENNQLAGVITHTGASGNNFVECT
Rpn11 inh conf: Rpn11 inhibition confirmation, single concentration; 1,900 tested, 29% active; purified human 26S proteasome, Ub4-pepOG fluorescence polarization; proteasome pretreated with epoxomicin; shares compounds with Rpn11 inh; inhibition, % at 20 µM
MMP-2 counter-1: counter-screen for RPN11 inhibitors: inhibition of human MMP-2 | shares compounds with Rpn11 inh | recombinant MMP-2, FRET peptide cleavage fluorescence | inhibition, % at 20 µM | 1,900 tested, 4% active | AID 602330;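 also: human MMP-2 activated beforehand with APMA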
Thrombin inh: blocks bovine thrombin, flagging nonselective RPN11 hits | 1,900 tested, 13% active | shares compounds with Rpn11 inh | AID 602333 | bovine thrombin cleavage of Ub4-pepOG, fluorescence polarization | inhibition, % at 20 µM;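 active = mean inhibition at least 40% at 20 µM, or signal 3 deviations below plate average, so some actives read negative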
CSN deneddyl val: validation of inhibitors of human CSN-mediated cullin deneddylation; shares compounds with CSN inh; Csn5 deneddylation of SCF-Nedd8OG, fluorescence polarization, 90 min; inhibition, % at 16.6 µM; 540 tested, 62% active; in the data active = inhibition above about 50%
MMP-2 counter-2: counter-screen for CSN deneddylation inhibitors: human MMP-2 inhibition; shares compounds with CSN inh; recombinant MMP-2, FRET substrate fluorescence, 60 min; inhibition, % at 16.6 µM; 540 tested, 33% active; AID 720655;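 active = corrected plate-normalized z-score of 5 or more, or -5 or less, or inhibition of 15% or more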
Thrombin counter: thrombin (bovine) inhibition, counter-screen for CSN hits; shares compounds with CSN inh; bovine thrombin cleavage of Ub4-pepOG, fluorescence polarization; inhibition, % at 16.6 µM; 540 tested, 49% active; AID 720656;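 active = inhibition at or above a set limit, with a fluorescence interference ratio between 0.5 and a set maximum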
Each line names hits and unclear results; the compound was inactive in the other large screens (follow-up assays come after a bar, where shown). Compounds with a hit are over-represented: about 1.3% of the library has one in this group of screens. Rule as the data show it, unless noted: active = inhibition above about 40%; inactive = the rest.

CC(C)NC(=O)Nc1ccc2c(c1)CC(=O)N(C)C[C@@H](C)[C@@H](CN(C)S(C)(=O)=O)O2	none (no result: aDG glyco act, TPT1 inh, Rpn11 inh, CSN inh, HNF4A DNA FP)
C[C@H](O)C#Cc1cnc2c(c1)C(=O)N([C@@H](C)CO)C[C@@H](C)[C@H](CN(C)C(=O)c1ccncc1)O2	none (no result: aDG glyco act, TPT1 inh, Rpn11 inh, CSN inh, HNF4A DNA FP)
CCOc1cc(/C=C2\SC(=S)N(Nc3ccccc3)C2=O)ccc1O	TPT1 inh 34, Rpn11 inh 82, CSN inh 37 (no result: Xi reactivation) | TPT1 inh confirm 37 | RNase T1 counter 50 | Rpn11 inh conf 72 | MMP-2 counter-1 inactive | Thrombin inh 79 | CSN deneddyl val 75 | MMP-2 counter-2 inactive | Thrombin counter 61
CN1CCN(C(=O)C[C@H]2CC[C@H]3[C@H](COc4ccc(NC(=O)C5CCCC5)cc4C(=O)N3C)O2)CC1	none (no result: aDG glyco act, TPT1 inh, Rpn11 inh, CSN inh, HNF4A DNA FP)
COc1ccc(S(=O)(=O)Nc2ccc3c(c2)C(=O)N([C@H](C)CO)C[C@@H](C)[C@H](CN(C)Cc2ccncc2)O3)cc1	none (no result: aDG glyco act, TPT1 inh, Rpn11 inh, CSN inh, HNF4A DNA FP)
COc1cc(/C=C2\SC(=S)N(NC(=O)c3ccc(O)cc3)C2=O)ccc1O	TPT1 inh 35, CSN inh 50, HNF4A DNA FP 50 (not shown: Rpn11 inh) | TPT1 inh confirm 39 | RNase T1 counter 52 | CSN deneddyl val 53 | MMP-2 counter-2 inactive | Thrombin counter 65
COc1ccc(N=C2NC(=O)/C(=C/c3ccc(O)c(OC)c3)S2)cc1	TPT1 inh 32, Rpn11 inh 145, CSN inh 37 | TPT1 inh confirm 44 | RNase T1 counter 52 | Rpn11 inh conf 49 | MMP-2 counter-1 inactive | Thrombin inh 68 | CSN deneddyl val 64 | MMP-2 counter-2 inactive | Thrombin counter 35
COc1cc(/C=C(/C#N)c2nc3ccccc3[nH]2)ccc1OCc1ccc(C(=O)O)o1	none (no result: Xi reactivation)
COc1cc(/C=C2\SC(c3ccc(C)cc3)=NC2=O)ccc1O	TPT1 inh 80, Rpn11 inh 142, CSN inh 72, HNF4A DNA FP 78 (no result: Xi reactivation) | TPT1 inh confirm 98 | RNase T1 counter 101 | CSN deneddyl val inactive | MMP-2 counter-2 inactive | Thrombin counter 50
COc1ccc(C2=NN(c3ccccc3)C(=O)/C2=C\c2ccc(O)c(OC)c2)cc1	none
O=C(COC(=O)Cc1cccs1)Nc1cccc(S(=O)(=O)N2CCOCC2)c1	none
COc1ccccc1N=C1NC(=O)/C(=C/c2ccc(N(C)C)cc2)S1	TPT1 inh 119, CSN inh 41 (not shown: Rpn11 inh) | TPT1 inh confirm 131 | RNase T1 counter 125 | CSN deneddyl val 153 | MMP-2 counter-2 -25 | Thrombin counter 21

Source: PubChem
